# Screening data from PubChem.
# SIRT5 block – SIRT5 desuccinylase inhibitors, primary screen, biochemical, fluorescence imaging, single point, set 5; hit rate 1.1% among 330,000; AID 652115, 2013; inhibition, % at 15 µM; Purified SirT5, succinyl-peptide AMC, trypsin-coupled fluorescence; in the data active = inhibition above about 15%; inconclusive = no clear call, values can overlap the other calls
# Target sequence (Q9NXA8 whole entry, looked up): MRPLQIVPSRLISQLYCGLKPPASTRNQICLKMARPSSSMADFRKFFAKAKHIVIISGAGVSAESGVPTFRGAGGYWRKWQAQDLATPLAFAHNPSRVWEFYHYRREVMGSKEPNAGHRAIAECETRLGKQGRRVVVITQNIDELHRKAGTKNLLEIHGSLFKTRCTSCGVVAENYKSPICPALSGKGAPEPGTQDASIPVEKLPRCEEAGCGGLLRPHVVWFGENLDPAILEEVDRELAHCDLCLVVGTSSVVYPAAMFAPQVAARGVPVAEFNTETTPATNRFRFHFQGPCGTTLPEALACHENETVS
# E-sel inducer – E-selectin induction in HUVECs, primary screen, imaging, HUVEC, immunofluorescence imaging, single point | AID 686992, 2013 | activation, % at 7.58 µM | hit rate 0.37% among 260,000 | P16581 | normalized: neutral wells 0, TNF-alpha wells 100;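 active = mean E-selectin-positive cell signal at least 10% of the positive control, reached in at least 60% of replicates, without over 20% cell loss; inconclusive = no rule given, readout overlaps actives, possibly toxicity-flagged; inactive = the rest, including those meeting only one limit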
#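 material = human umbilical vein endothelial cells (HUVEC), E-selectin induction | quantity = 3,000 cells/well | medium = EGM-2 growth medium on 0.1% gelatin-coated wells | technique = immunofluorescence imaging | read-out basis = % PE-positive cells | control set = TNF-alpha positive control, DMSO neutral control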
# DENV2 CPE rescue – inhibitors of DENV2 cytopathic effect, primary screen, cell-based, plate reader, single concentration; DENV2-infected cells, cytopathic effect rescue; CPE inhibition, % at 9.99 µM; hit rate 1.7% among 350,000; AID 651640, 2012; in the data active = CPE inhibition above about 20%, passing the limit was not always enough; inconclusive = no clear call, values can overlap the other calls; tested in BHK-21 cells;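 also: 0% = median of neutral control wells and 100% = median of positive control wells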
# Starred values were filed as active, the others as inactive; u = inconclusive; x = no result given. Shown are actives, neighbours in structure and some others; about 2.9% of the full set was active somewhere.
SMILES,SIRT5 block,E-sel inducer,DENV2 CPE rescue
Cc1cc(=O)[nH]c(N/N=C/c2c(C)nn(-c3ccccc3)c2Cl)n1,15.9*,x,-1.1
Cc1ccccc1NC(=S)Nn1cnnc1,-0.5,x,-4.3
C[C@H](CO)N1C[C@H](C)[C@@H](CN(C)S(C)(=O)=O)Oc2ccc(NS(=O)(=O)c3ccccc3)cc2CC1=O,-7.2,0.7,70.2*
CC/C=C/C(=O)N1CC2(CC(c3cccc(NC(=O)COc4ccc(Cl)cc4)c3)=NO2)C[C@H]1C(N)=O (some centres undefined),x,x,22.3*
C[C@H]1CN([C@@H](C)CO)C(=O)Cc2cc(NC(=O)Nc3ccc4c(c3)OCO4)ccc2O[C@H]1CN(C)C(=O)Nc1ccc(F)cc1,x,0.3,-6.0
CCOc1ccc(S(=O)(=O)NCc2cccnc2)c2ccccc12,-3.5,x,-1.8
COc1cccc(S(=O)(=O)N2CC[C@@H]3[C@H]2c2cc(-c4ccc(C#N)cc4)ccc2N[C@@H]3CO)c1,x,-0.3,-5.1
COc1ccc(NC(=O)/C=C/c2ccco2)cn1,1.4,x,6.5
C[C@@H]1CN([C@@H](C)CO)C(=O)Cc2cc(NC(=O)CCN3CCOCC3)ccc2O[C@H]1CN(C)Cc1ccc(C(=O)Nc2ccccc2N)cc1,-0.6,-2.0,4.8
COc1ccc(-c2sc(Nc3ccccc3)n[n+]2-c2ccccc2)cc1Br,x,-0.1,x
COc1cccc(N2CCN(CC(=O)NC(C)c3ccccc3)CC2)c1 (centres undefined),-1.6,x,9.0
FC(F)(F)c1nnc2ccc(N3CCCCC3)nn12,-0.3,x,-1.8
CO[C@H]1CN(C)C(=O)c2ccc(NC(C)=O)cc2OC[C@H](C)N(Cc2nccs2)C[C@@H]1C,18.4*,0.1,2.5
OC(COc1ccc(Cl)cc1)CN1CCN(c2ccccn2)CC1 (centres undefined),-7.2,-0.1,1.9
C[C@H](CO)N1C[C@H](C)[C@H](CN(C)C(=O)Nc2ccc3c(c2)OCO3)Oc2ccc(NC(=O)CCCCCC(=O)Nc3ccccc3N)cc2C1=O,x,23.5,48.0*
C[C@H](CO)N1C[C@H](C)[C@H](CN(C)Cc2ccccc2)Oc2c(NC(=O)Nc3cccc4ccccc34)cccc2C1=O,-1.6,-0.3,-8.7
C/C=C/c1ccc2c(c1)O[C@@H](CN(C)Cc1ccccc1F)[C@H](C)CN([C@@H](C)CO)S2(=O)=O,19.4*,-0.3,4.4
COc1ccc(C2NC(Cc3ccccc3)(C(=O)O)C3C(=O)N(c4ccccc4OC)C(=O)C23)cc1 (centres undefined),7.6,x,-6.0
CCOc1cc(/C=N/Nc2ccc(C(=O)O)cc2)ccc1OC(=O)c1ccccc1C,26.4*,x,5.2
CCCCNC(=O)CCN1N=C(c2ccccc2)CCC1=O,3.4,3.0,-4.0
Cc1noc(C)c1NC(=O)N(C)C[C@@H]1Oc2ncc(/C=C/c3ccccc3)cc2C(=O)N([C@@H](C)CO)C[C@H]1C,-6.8,0.0,-3.1
C[C@H](CO)N1C[C@H](C)[C@H](CN(C)C(=O)NC2CCCCC2)Oc2cc(C#Cc3cccc(F)c3)ccc2S1(=O)=O,-2.9,-3.7,-0.3
CCC(=O)N1C[C@@H](C)[C@@H](OC)CN(C)C(=O)c2cc(NC(=O)CC(F)(F)F)ccc2OC[C@@H]1C,21.0*,0.1,6.2
Cc1noc(C)c1NC(=O)N(C)C[C@H]1Oc2ccc(N(C)C)cc2C(=O)N([C@@H](C)CO)C[C@H]1C,-3.6,-13.0,21.2*
O=C(CSc1nc(O)cc(=O)[nH]1)N1c2ccccc2Sc2ccccc21,0.9,x,2.9
SMILES,SIRT5 block,E-sel inducer,DENV2 CPE rescue
Cc1noc(C)c1NC(=O)Nc1ccc2c(c1)C(=O)N([C@@H](C)CO)C[C@H](C)[C@@H](CN(C)Cc1ccc(Cl)c(Cl)c1)OCCCC[C@H](C)O2,15.4*,0.1,26.6*
C[C@@H]1CN([C@H](C)CO)C(=O)c2cc(-c3ccc(F)cc3)cnc2O[C@@H]1CN(C)C(=O)Nc1ccccc1F,12.7,-0.4,0.9
S=C(NCC1CCCO1)N1CCN(Cc2ccccc2)CC1 (centres undefined),10.2,-3.2,10.8
COc1ccc(-c2cnc3n2CCCCC3)cc1,-0.2,0.1,44.2*
CN1C(=O)c2cc(NC(=O)c3ccc4c(c3)OCO4)ccc2OC[C@H]2O[C@@H](CC(=O)O)CC[C@H]21,-5.3,0.2,68.9*
O=C(O)c1ccc(Cn2c(SCc3cc(=O)n4cc(Br)ccc4n3)nc3ccsc3c2=O)cc1,-4.3,3.6,0.8
O=C(/C=C/NNC(=O)c1ccc(Cl)cc1)c1ccccc1,-6.0,x,0.5
C[C@@H]1CN([C@@H](C)CO)C(=O)c2cccc(NC(=O)c3cnccn3)c2O[C@@H]1CN(C)Cc1ccc(Oc2ccccc2)cc1,6.3,0.1,7.1
C[C@H](CO)N1C[C@H](C)[C@@H](CN(C)C(=O)Nc2ccccc2)Oc2ncc(C#CC3CC3)cc2C1=O,4.4,0.4,1.3
